The target in this experiment is Gamma-secretase. In words: Modulation of gamma secretase in human H4 cells expressing human wild type APP assessed as inhibition of amyloid beta 42 production after 22 hrs by electrochemiluminescence assay. The experiment is classed as cell-based. The gist of the method: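 H4 cells overexpressing human APPwt, 10,000/well, were exposed to compound 22 h at 37°C, 5% CO2. Supernatant was diluted with medium on an MSD anti-Aβ42 plate and detected with S-tag 6E10 (1:50, 1 h). Read-out was electrochemiluminescence.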

Consider 18 compounds from ChEMBL document CHEMBL4118159, “Discovery of tetrahydroindazoles as a novel class of potent and in vivo efficacious gamma secretase modulators” (Bioorg Med Chem, 2018).

The term IC50 denotes the midpoint of a concentration-inhibition curve. As to `CCCCCn1ncc2c1CCC(Nc1nc3c(-c4ccc(F)cc4C)cccn3n1)C2` (stereo not drawn), the half-maximal inhibitory concentration (IC50) is above 30000 nM.

Regarding `CCc1nnn2c1CCC(Nc1nc3c(-c4ccc(F)cc4C)cccn3n1)C2` (stereo not drawn), the IC50 amounted to 740 nM.

As for `CCn1ncc2c1CCC(Nc1nc3c(-c4ccccc4C)cccn3n1)C2` (stereo not drawn), the half-inhibitory concentration (IC50) is 160 nM.

Take `CCn1ncc2c1CCC(Nc1nc3c(-c4ccc(F)cc4)cccn3n1)C2` (stereo not drawn): the IC50 is 180 nM.

As for `CCn1ncc2c1CCC(Nc1nc3c(-c4ccc(C)nc4)cccn3n1)C2` (stereo not drawn), the IC50 came out at 670 nM.

`CCn1ncc2c1CCC(Nc1nc3c(-c4cnccc4C)cccn3n1)C2` (stereo not drawn): the IC50 came out at 730 nM.

Turning to `CCn1ncc2c1CCC(Nc1nc3c(-c4ccccc4Cl)cccn3n1)C2` (stereo not drawn), the IC50 is 60 nM.

With `CCn1ncc2c1CCC(Nc1nc3c(-c4cncc(OC)c4)cccn3n1)C2` (stereo not drawn), the IC50 was found to be 200 nM.

Consider `CCCn1ncc2c1CCC(Nc1nc3c(-c4ccc(F)cc4C)cccn3n1)C2` (stereo not drawn), for which the IC50 amounted to 60 nM.

`CCn1ncc2c1CC[C@@H](Nc1nc3c(-c4ccc(F)c(Cl)c4)cccn3n1)C2`: the IC50 worked out at 9 nM.

With `CCn1ncc2c1CCC(Nc1nc3c(-c4cncc(Cl)c4)cccn3n1)C2` (stereo not drawn), the IC50 was 40 nM.

For `Cc1cc(F)ccc1-c1cccn2nc(NC3CCc4c(cnn4CC(C)C)C3)nc12` (stereo not drawn), the IC50 amounted to 3400 nM.

Turning to `CCc1nnc2n1CCC(Nc1nc3c(-c4ccc(F)cc4C)cccn3n1)C2` (stereo not drawn), the IC50 came out at 1390 nM.

For `CCn1ncc2c1CCC(Nc1nc3c(-c4ccccc4)cccn3n1)C2` (stereo not drawn), the IC50 amounted to 70 nM.

On to `CCn1ncc2c1CCC(Nc1nc3c(-c4ccc(F)c(Cl)c4)cccn3n1)C2` (stereo not drawn), for which the half-maximal inhibitory concentration (IC50) was found to be 20 nM.

As to `Cc1cc(F)ccc1-c1cccn2nc(Nc3ccc4c(cnn4C)c3)nc12`, the IC50 worked out at 1200 nM.

Take `CCn1ncc2c1CCC(Nc1nc3c(-c4cccnc4OC)cccn3n1)C2` (stereo not drawn): the IC50 was 500 nM.

`CCn1ncc2c1CCC(Nc1nc3c(-c4cncc(C)c4)cccn3n1)C2` (stereo not drawn): the IC50 worked out at 200 nM.
